Holding throughout (assay type): functional, cell-based
Assay [1] is described as follows: Growth inhibition of human HepG2 cells measured after 72 hrs by MTT assay. The settings on record: HepG2, 72 h. The essentials: (§1)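 Cells seeded at 1 x 10^4/100 µL, treated 24 h later with drug diluted from 2 mmol/L DMSO stock (0.01% DMSO final), 72 h incubation. MTT added for 3 h at 37°C, formazan dissolved in 0.1 N HCl/isopropanol, OD read at 550/630 nm. Eight replicates per concentration, mean ± SD. IC50 from curve fitting. Cells kept at 37°C in humidified CO2.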

Assay [2] is described as follows: Growth inhibition of human EAhy926 cells measured after 72 hrs by MTT assay. The following applies: EA.hy 926, 72 h. A digest of the protocol:
as §1

Assay [3] can be described thus: Growth inhibition of human K562 cells measured after 72 hrs by MTT assay. The settings on record: K562, 72 h. The essentials: as §1

For the compound `COc1ccc(/C=C\c2cccc3oc(=O)n(C)c23)cc1`, the IC50 in assay [1] was found to be 16.1 µM; in assay [2], 39.9 µM; in assay [3], 0.96 µM.

Turning to `COc1cc(/C=C\c2cccc3c2oc(=O)n3C)cc(OC)c1`, the results for the IC50 in assay [1], in assay [2] and in assay [3] were 4.25 µM, 9.53 µM and 0.95 µM, respectively.

For `COc1ccc(/C=C\c2cccc3oc(=O)n(C)c23)cc1OC`, the IC50 was greater than 50 µM in assay [1], greater than 50 µM in assay [2] and 2.07 µM in assay [3].

As to `COc1cc(/C=C\c2cccc3oc(=O)n(C)c23)cc(OC)c1OC`, the IC50 in assay [1] worked out at 19 µM; in assay [2], 14.8 µM; in assay [3] it was 10.1 µM.

As for `COc1cc(/C=C\c2ccc3oc(=O)n(C)c3c2)cc(OC)c1OC`, the IC50 in assay [1] was 39.7 µM; in assay [2], greater than 50 µM; in assay [3], greater than 50 µM.

Consider `COc1ccc(/C=C\c2cccc3c2oc(=O)n3C)cc1`, for which the IC50 in assay [1] was 47.2 µM; in assay [2], greater than 50 µM; in assay [3], greater than 50 µM.

Take `COc1cc(/C=C\c2cccc3c2oc(=O)n3C)cc(OC)c1OC`: the IC50 in assay [1] came out at 1.07 µM; in assay [2], 10.3 µM; in assay [3], 0.71 µM.

In the case of `COc1cc(/C=C\c2cccc3oc(=O)n(C)c23)cc(OC)c1`, the IC50 in assay [1] came out at 18 µM; in assay [2], 29.4 µM; in assay [3] it was 11.3 µM.

In the case of `COc1ccc(/C=C\c2cccc3c2oc(=O)n3C)cc1OC`, the IC50 in assay [1] was 30.2 µM; in assay [2], greater than 50 µM; in assay [3], greater than 50 µM.

Regarding `COc1ccc(/C=C\c2ccc3c(c2)oc(=O)n3C)cc1`, the IC50 in assay [1], in assay [2] and in assay [3] was greater than 50 µM throughout.

Regarding `COc1ccc(/C=C\c2ccc3c(c2)oc(=O)n3C)cc1OC`, the IC50 in assay [1] was 38.3 µM; in assay [2], greater than 50 µM; in assay [3], greater than 50 µM.

With `COc1ccc(/C=C\c2ccc3oc(=O)n(C)c3c2)cc1OC`, the IC50 is 42.1 µM in assay [1], greater than 50 µM in assay [2] and greater than 50 µM in assay [3].

For the compound `COc1ccc(/C=C\c2ccc3oc(=O)n(C)c3c2)cc1`, the IC50 in assay [1] is 48.1 µM; in assay [2], 15.1 µM; in assay [3], 24.2 µM.
